From PubChem BioAssay
CHT inh: human CHT choline transport inhibition; Q9GZV3; CHT-expressing cells, membrane potential dye, choline response; hits give low values; B-score at 10 µM; 0.86% of 310,000 active; AID 488975;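 active means B-score over 3 SD under the library average, and starting fluorescence ratio not unusually high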;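 further: choline stimulus applied at its EC90 after an EC20 pre-addition; B-score computed on integrated fluorescence ratio after choline addition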
Target sequence (Q9GZV3 whole entry, looked up): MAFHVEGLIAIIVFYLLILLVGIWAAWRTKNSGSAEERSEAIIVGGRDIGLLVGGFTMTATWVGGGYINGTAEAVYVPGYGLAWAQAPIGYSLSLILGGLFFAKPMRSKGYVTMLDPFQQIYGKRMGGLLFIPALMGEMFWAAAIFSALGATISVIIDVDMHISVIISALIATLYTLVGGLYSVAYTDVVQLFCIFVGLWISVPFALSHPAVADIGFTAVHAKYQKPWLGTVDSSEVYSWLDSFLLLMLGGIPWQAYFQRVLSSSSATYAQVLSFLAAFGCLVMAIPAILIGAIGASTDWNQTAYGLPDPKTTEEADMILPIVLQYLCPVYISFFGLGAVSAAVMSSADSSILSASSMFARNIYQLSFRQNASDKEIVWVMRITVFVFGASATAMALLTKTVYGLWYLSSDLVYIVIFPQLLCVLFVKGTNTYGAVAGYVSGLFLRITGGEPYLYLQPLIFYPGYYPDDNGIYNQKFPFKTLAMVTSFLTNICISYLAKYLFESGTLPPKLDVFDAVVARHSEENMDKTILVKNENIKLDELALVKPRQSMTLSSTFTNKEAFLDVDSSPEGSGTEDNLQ
ANO1 activ: mouse TMEM16A channel activation, primary screen. AID 623877. B-score at 10 µM. Q8BHY3. HEK293 TMEM16A/YFP-H148Q/I152L, iodide quench fluorescence; hits give low values. 0.3% of 340,000 active;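 active means fluorescence-ratio B-score plate-corrected deviation score at least 3 library SD below zero, with starting fluorescence score within 5 deviations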;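 further: channel opened by trigger with iodide after compound preincubation; score built on the fluorescence ratio of max minus min over baseline; more negative score means more quench and so TMEM16A activation or potentiation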
CHT allo act: allosteric activators of human choline transporter CHT; CHT-expressing cells, membrane potential dye, choline EC20; hits give high values; LV-AA mutant CHT in HEK293 cells; B-score at 10 µM; 0.49% of 310,000 active; AID 488977;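 active means initial fluorescence not abnormally high and integrated response B-score, plate-corrected, over 3 SD above library mean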
IMP-1 inhibitor: inhibitors of Pseudomonas aeruginosa IMP-1 metallo-beta-lactamase; 0.45% of 290,000 active; purified IMP-1, nitrocefin hydrolysis, epi-absorbance fluorescence; inhibition, % at 5.6 µM;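 active means inhibition above the mean plus 3 SD of all compounds in the same screening run, cut at about 4.5% in these data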;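 further: 0% = IMP-1 with DMSO and 100% = DMSO wells lacking enzyme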
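Test system: recombinant IMP-1 enzyme, purified / Medium: HEPES buffer pH 7.1 with ZnSO4 and Brij 35 / Doses: single dose, 5.6 µM / Times: 25 °C, 15 min preincubation, 25 min reaction / Detection: Epi-absorbance via hydrolysed-nitrocefin quenching of white-plate fluorescence, 480/530 nm, EDTA stop / Evaluation: percent inhibition from optical density relative to buffer-blank wells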
ANO1 block: blocks the mouse calcium-activated chloride channel TMEM16A. Q8BHY3. HEK293 TMEM16A/YFP iodide influx fluorescence, ionomycin. normalized B-score (activity score, 25-100; higher = stronger inhibition) at 10 µM. 1.2% of 310,000 active;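 active means ratio plate-corrected score three or more library SD toward inhibition, starting fluorescence score within five deviations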;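 further: score derived from kinetic fluorescence span divided by baseline fluorescence per well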
VIM-2 inh: inhibitors of Pseudomonas aeruginosa VIM-2 metallo-beta-lactamase | 0.89% of 290,000 active | AID 1527 | inhibition, % at 5.6 µM | purified VIM-2, nitrocefin hydrolysis, epi-absorbance fluorescence;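 active means inhibition above the mean of all tested compounds plus 3 SD, cutoff set per screening run, cut at about 7.5% in these data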;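 further: red hydrolysis product quenches plate fluorescence so inhibitors raise well fluorescence; 0% = enzyme with DMSO and 100% = DMSO without enzyme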
An asterisk follows results filed as active; i = inactive; . = not tested or not shown. Only some compounds are listed: those with a hit (about 3.4% of all), similar ones and a draw of the others.

SMILES | CHT inh | ANO1 activ | CHT allo act | IMP-1 inhibitor | ANO1 block | VIM-2 inh
O=S(=O)(NCC1(N2CCOCC2)CCCCC1)c1ccccc1Cl | i | i | i | . | i | .
Cc1cc(C(=O)Nc2cccc3ncccc23)no1 | i | i | i | -3.4 | i | -2.1
COc1ccc(S(=O)(=O)Nc2cc(C)on2)cc1 | i | i | i | -4.3 | i | -3.6
O=C(c1cc(Cl)nc2ccccc12)N1CCN(S(=O)(=O)c2ccccc2[N+](=O)[O-])CC1 | i | i | i | 4.5* | i | -0.9
O=C(NCc1cc([N+](=O)[O-])ccc1O)c1cccc(NS(=O)(=O)c2ccccc2)c1 | i | i | i | -2.0 | i | -2.8
O=S(=O)(c1cccc2cnccc12)N1CCNCC1 | i | -11.7* | i | . | i | .
O=C(CC1CCCC1)Nc1ccc(Cl)c(S(=O)(=O)N2CCOCC2)c1 | . | i | . | . | . | .
S=c1[nH]nc(-c2ccco2)n1-c1ccccc1Cl | i | i | i | -2.5 | i | 16.0*
OC[C@H]1O[C@H](OC[C@H]2OC(O)[C@H](O)[C@@H](O)[C@@H]2O)[C@H](O)[C@@H](O)[C@@H]1O (stereo partly specified) | i | i | i | . | i | .
CC1(C)C(Cl)C(=O)C(C(=O)c2ccccc2)C(=O)C1Cl (stereo unspecified) | i | i | i | 1.0 | i | -0.5
N#CC(C#N)=C(Nc1ccc(F)cc1)SCc1cccc(Br)c1 | i | i | i | -0.6 | 100* | -2.7
CC(C)(C)OC(=O)N1CCC(NC(=O)c2nc[nH]c2C(=O)NCC(=O)OCc2ccccc2)CC1 | i | i | i | -0.8 | i | -1.2
COCCn1c(-c2ccccc2)csc1=Nc1cccnc1 | i | i | i | -0.4 | 25* | 0.2
Cn1c(C(=O)NC2CCCCCC2)cc2c(=O)n(C)c3ccccc3c21 | i | i | i | -3.0 | i | 2.5
CC1CN(S(=O)(=O)c2ccc(C(=O)Nc3nnc(-c4ccccn4)o3)cc2)CC(C)O1 (stereo unspecified) | i | i | i | -4.0 | i | -1.4
COc1ccc(N2CCN(C(=O)CCC(=O)N3CC(C)Oc4ccccc43)CC2)cc1 (stereo unspecified) | i | i | i | -0.5 | i | 0.8
O=C(NC(=S)N1CCN(c2ccccc2)CC1)c1ccccc1 | i | i | i | -3.7 | i | -4.4
COc1ccc(CN(C)C(=O)CCN(c2ccccc2)S(=O)(=O)c2ccc(C)cc2)c(OC)c1 | i | i | i | . | 25* | .
Cc1ccsc1/C=N/NC(=O)c1cc(-c2ccncc2)nc2ccccc12 | i | -4.97* | i | -2.4 | i | -5.5
O=c1[nH]c(=O)n(Cc2ccccc2)c2c1CCC2 | i | i | i | 5.0* | i | 1.0
COc1ccc(CCNC(=O)[C@H](C)N2C(=O)N3CCc4c([nH]c5ccccc45)[C@@]3(C)C2=O)cc1 | i | i | i | -1.7 | i | -2.2
Cc1cccc(NC(=O)COc2cccc3c2CCN(C)C3=O)c1C | i | i | i | -1.8 | i | -2.1
Cc1c(CC(=O)O)c(=O)oc2c(C)c3occ(-c4ccc(Br)cc4)c3cc12 | i | i | i | -1.6 | i | 8.9*
CC1(c2ccc(OC(F)F)cc2)NC(=O)N(CC(=O)Nc2cccc(S(N)(=O)=O)c2)C1=O (stereo unspecified) | i | i | i | -2.1 | i | -1.0
OC1=C(O)c2nc3cc(F)ccc3nc21 | i | i | i | -2.5 | i | 8.2*
SMILES | CHT inh | ANO1 activ | CHT allo act | IMP-1 inhibitor | ANO1 block | VIM-2 inh
COc1ccc(/C(O)=C2/C(=O)C(=O)N(c3ncccn3)C2c2ccc(C(C)(C)C)cc2)cc1 (stereo unspecified) | i | . | i | -3.4 | i | -4.5
Cc1cc(C)cc(N2CC(C)Cn3c2nc2c3c(=O)[nH]c(=O)n2C)c1 (stereo unspecified) | i | i | i | -4.7 | i | 8.6*
COc1ccc(CCC(=O)OCC(=O)Nc2sccc2C(N)=O)cc1OC | . | i | . | . | . | .
CCOC(=O)c1nc(N2CCN(C(=O)OCC)CC2)c2c3c(sc2n1)CCCC3 | -5.9* | i | i | -1.6 | i | 0.8
O=c1c2ccccc2nnn1Cc1ccc(F)cc1 | i | i | i | -2.0 | 100* | -3.3
Cn1c(=O)c2c(ncn2CC(=O)Nc2nc(-c3ccccc3Cl)cs2)n(C)c1=O | i | -10.2* | i | -1.2 | i | 0.2
CNc1ccc(/C=C(\CCC(=O)O)c2nc3ccccc3s2)cc1[N+](=O)[O-] | i | i | i | -4.4 | i | 11.3*
O=C(O)c1ccccc1C(c1ccccc1)c1ccccc1O (stereo unspecified) | . | i | . | . | . | .
COc1ccc(-c2cnc(N)nc2-c2ccc(OC)cc2O)cc1 | i | -16.7* | i | -1.4 | i | 0.7
CCn1c(SCC(=O)N2CCN(c3ccccc3)CC2)nc2c(c1=O)SC(C)C2 (stereo unspecified) | i | i | i | 4.9* | i | -0.5
COc1cc(SC)ccc1C(=O)N1CCN(S(=O)(=O)/C=C/c2ccccc2)CC1 | . | i | . | . | . | .
CN(CC(=O)Nc1ccccc1N1CCOCC1)S(=O)(=O)c1ccc(F)cc1 | i | i | i | -2.9 | 25* | -3.3
O=C(Cc1ccc(-c2ccccc2)cc1)Nc1ncccc1O | i | i | i | 32.8* | i | -4.7
CC(=O)Nc1ccc(S(=O)(=O)NCC(=O)N2CCN(S(=O)(=O)c3cccs3)CC2)cc1 | . | -15.1* | . | . | . | .
CC(=O)Nc1cccc(NS(=O)(=O)c2cc3c4c(c2)CCN4C(=O)CC3)c1 | i | i | i | . | i | .
COc1ccc2sc(N(CCN(C)C)C(=O)c3cc(Cl)sc3Cl)nc2c1 | i | -5.87* | i | -1.6 | i | -1.5
O=C(Nc1nnc(SCC(=O)N2CCCCC2)s1)c1ccccc1F | i | i | i | 0.7 | i | 9.2*
CC(C)C[C@H](NC(=O)c1nc[nH]c1C(=O)NCC(=O)OCc1ccccc1)C(=O)OC(C)(C)C | i | -14.8* | i | -3.5 | i | -2.7
Cc1ccc(C(=O)NCC(c2ccco2)N2CCc3ccccc3C2)cc1 (stereo unspecified) | i | i | i | . | i | .
Cc1cc2oc(=O)c(CC(=O)O)c(C)c2c2occ(C(C)(C)C)c12 | i | i | i | 3.6 | i | 10.8*
Cc1ccc2c(c1)N(CC(=O)NCCCN1C(C)CCCC1C)C(=O)c1cccnc1O2 (stereo unspecified) | i | i | i | -0.8 | i | -1.4
COc1ccc(Cc2c3cc(OC)c(OC)cc3cc[n+]2C)cc1OC | i | i | 12.1* | . | i | .
COc1ccc(C(C)=O)cc1Cn1cnc2c(cnn2C)c1=O | i | i | i | -2.8 | i | -1.3
C=CCN1C(=O)c2cccc3c(N4CCCCC4)ccc(c23)C1=O | i | i | i | 0.4 | i | -0.6
